Assay results: the M2OR odorant receptor database

Legend:
Conditions in all cases: stereoisomer not certain
OR52I1 (Homo sapiens) = target: T1, OR52I1 (Homo sapiens) (UniProt Q8NGK6)
T1 sequence (whole entry): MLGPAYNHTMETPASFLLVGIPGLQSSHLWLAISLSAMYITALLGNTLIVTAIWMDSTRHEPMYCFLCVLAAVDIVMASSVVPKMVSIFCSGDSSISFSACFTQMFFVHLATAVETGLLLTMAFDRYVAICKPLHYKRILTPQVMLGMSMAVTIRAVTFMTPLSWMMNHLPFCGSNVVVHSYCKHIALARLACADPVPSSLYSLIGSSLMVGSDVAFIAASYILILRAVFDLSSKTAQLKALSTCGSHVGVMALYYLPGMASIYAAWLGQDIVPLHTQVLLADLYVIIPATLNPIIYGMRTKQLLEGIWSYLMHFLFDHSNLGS
Method in brief: (§1)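 Each receptor–molecule pair is labelled responsive or non-responsive (inactive) according to whether the original authors judged the measured signal statistically different from baseline. The data were taken from the main text and supplementary material of published papers and checked for typos and inconsistencies. Assay methods differed by source, with transient luciferase assays in mammalian cell lines being common.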

OR52I2 (Homo sapiens) = target: T2, OR52I2 (Homo sapiens) (UniProt Q8NH67)
T2 sequence (whole entry): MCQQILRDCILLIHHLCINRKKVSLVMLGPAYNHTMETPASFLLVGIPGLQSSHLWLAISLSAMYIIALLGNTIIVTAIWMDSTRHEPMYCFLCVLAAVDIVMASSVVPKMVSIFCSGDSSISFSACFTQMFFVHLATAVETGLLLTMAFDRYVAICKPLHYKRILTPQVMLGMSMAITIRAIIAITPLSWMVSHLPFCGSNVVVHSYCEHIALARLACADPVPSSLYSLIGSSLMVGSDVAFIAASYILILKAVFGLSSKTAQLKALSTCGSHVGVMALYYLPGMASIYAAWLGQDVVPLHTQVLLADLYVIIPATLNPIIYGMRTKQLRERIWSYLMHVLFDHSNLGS
Method in brief: as §1

OR52J3 (Homo sapiens) = OR52J3 (Homo sapiens) (UniProt Q8NH60)
Method in brief: as §1

OR52K1 (Homo sapiens) = target: T3, OR52K1 (Homo sapiens) (UniProt Q8NGK4)
T3 sequence (whole entry): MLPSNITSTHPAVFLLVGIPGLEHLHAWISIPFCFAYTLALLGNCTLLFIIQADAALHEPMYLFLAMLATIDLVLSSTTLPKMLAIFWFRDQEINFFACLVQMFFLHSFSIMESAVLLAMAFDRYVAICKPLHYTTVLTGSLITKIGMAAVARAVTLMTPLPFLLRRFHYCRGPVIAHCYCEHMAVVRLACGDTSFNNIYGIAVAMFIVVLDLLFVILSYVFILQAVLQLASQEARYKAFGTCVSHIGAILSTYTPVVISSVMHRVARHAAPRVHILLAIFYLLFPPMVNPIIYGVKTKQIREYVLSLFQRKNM
Method in brief: as §1

OR52K2 (Homo sapiens) = target: T4, OR52K2 (Homo sapiens) (UniProt Q8NGK3)
T4 sequence (whole entry): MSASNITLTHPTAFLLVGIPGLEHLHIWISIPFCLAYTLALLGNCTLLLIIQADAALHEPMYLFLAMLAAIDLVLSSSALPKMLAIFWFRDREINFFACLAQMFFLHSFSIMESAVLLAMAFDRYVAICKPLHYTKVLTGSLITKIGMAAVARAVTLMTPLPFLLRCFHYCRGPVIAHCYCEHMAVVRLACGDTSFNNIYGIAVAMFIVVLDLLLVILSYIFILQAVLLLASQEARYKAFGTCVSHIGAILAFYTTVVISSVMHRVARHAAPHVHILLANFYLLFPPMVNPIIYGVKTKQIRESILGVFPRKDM
Method in brief: as §1

OR52L1 (Homo sapiens) = target: T5, OR52L1 (Homo sapiens) (UniProt Q8NGH7)
T5 sequence (whole entry): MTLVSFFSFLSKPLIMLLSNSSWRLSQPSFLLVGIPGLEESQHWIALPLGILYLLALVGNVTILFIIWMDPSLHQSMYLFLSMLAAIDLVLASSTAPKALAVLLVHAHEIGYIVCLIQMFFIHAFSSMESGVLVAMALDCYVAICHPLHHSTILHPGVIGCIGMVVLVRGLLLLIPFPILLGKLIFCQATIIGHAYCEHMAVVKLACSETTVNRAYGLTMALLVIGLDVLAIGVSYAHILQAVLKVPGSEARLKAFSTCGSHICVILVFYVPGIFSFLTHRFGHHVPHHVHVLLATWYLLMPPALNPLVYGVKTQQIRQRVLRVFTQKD
Method in brief: as §1

OR52M1 (Homo sapiens) = target: T6, OR52M1 (Homo sapiens) (UniProt Q8NGK5)
T6 sequence (whole entry): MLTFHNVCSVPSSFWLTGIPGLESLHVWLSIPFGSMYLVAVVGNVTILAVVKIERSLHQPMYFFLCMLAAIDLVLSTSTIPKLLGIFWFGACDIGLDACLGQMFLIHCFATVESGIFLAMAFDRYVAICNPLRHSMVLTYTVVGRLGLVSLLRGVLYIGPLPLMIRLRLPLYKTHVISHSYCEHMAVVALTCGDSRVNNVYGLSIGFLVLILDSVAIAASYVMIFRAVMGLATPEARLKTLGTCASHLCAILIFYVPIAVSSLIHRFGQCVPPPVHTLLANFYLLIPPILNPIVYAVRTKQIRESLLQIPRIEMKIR
Method in brief: as §1

OR52N1 (Homo sapiens) = target: T7, OR52N1 (Homo sapiens) (UniProt Q8NH53)
T7 sequence (whole entry): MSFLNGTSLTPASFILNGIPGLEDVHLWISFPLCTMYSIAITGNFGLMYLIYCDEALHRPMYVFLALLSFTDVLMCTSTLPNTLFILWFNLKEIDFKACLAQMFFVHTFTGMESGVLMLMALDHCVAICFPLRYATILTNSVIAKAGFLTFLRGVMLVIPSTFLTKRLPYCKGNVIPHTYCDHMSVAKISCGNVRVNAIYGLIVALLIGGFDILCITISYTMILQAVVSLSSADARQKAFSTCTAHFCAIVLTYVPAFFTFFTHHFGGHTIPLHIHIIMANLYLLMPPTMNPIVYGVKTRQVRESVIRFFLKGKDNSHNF
Method in brief: as §1

OR52N2 (Homo sapiens) = target: T8, OR52N2 (Homo sapiens) (UniProt Q8NGI0)
T8 sequence (whole entry): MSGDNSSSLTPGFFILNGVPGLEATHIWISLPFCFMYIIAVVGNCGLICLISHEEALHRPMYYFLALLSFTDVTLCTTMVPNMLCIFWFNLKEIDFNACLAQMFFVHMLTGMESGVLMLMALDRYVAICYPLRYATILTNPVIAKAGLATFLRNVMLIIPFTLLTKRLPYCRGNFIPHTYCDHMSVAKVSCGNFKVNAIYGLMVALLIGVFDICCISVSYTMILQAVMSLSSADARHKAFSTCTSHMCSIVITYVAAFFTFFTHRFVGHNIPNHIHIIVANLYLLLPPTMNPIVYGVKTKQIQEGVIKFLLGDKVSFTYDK
Method in brief: as §1

OR52N4 (Homo sapiens) = target: T9, OR52N4 (Homo sapiens) (UniProt Q8NGI2)
T9 sequence (whole entry): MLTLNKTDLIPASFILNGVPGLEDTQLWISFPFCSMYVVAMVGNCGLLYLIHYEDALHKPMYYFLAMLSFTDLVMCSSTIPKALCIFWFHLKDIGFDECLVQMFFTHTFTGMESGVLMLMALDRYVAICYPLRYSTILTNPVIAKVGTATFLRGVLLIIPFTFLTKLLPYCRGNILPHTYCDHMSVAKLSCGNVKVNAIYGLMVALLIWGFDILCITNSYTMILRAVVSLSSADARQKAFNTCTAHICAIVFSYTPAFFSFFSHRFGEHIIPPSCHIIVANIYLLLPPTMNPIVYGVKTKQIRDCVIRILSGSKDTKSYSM
Method in brief: as §1

OR52N5 (Homo sapiens) = target: T10, OR52N5 (Homo sapiens) (UniProt Q8NH56)
T10 sequence (whole entry): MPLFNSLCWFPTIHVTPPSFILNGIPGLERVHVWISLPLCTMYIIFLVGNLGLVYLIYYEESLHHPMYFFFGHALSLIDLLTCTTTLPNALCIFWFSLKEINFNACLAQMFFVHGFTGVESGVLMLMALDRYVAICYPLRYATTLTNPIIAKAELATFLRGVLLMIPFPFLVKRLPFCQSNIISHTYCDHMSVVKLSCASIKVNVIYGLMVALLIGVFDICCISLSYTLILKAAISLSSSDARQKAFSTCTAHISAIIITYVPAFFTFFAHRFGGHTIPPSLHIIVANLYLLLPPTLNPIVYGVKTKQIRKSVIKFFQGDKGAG
Method in brief: as §1

OR52R1 (Homo sapiens) = target: T11, OR52R1 (Homo sapiens) (UniProt Q8NGF1)
T11 sequence (whole entry): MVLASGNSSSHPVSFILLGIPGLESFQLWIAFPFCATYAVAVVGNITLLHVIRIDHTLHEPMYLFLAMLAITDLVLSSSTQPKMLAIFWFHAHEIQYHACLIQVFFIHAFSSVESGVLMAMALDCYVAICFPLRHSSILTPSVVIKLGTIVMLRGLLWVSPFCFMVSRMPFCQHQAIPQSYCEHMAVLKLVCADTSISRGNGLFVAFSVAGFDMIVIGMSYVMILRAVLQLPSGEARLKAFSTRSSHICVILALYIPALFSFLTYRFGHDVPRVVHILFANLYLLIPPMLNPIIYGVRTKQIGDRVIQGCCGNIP
Method in brief: as §1

OR52W1 (Homo sapiens) = target: T12, OR52W1 (Homo sapiens) (UniProt Q6IF63)
T12 sequence (whole entry): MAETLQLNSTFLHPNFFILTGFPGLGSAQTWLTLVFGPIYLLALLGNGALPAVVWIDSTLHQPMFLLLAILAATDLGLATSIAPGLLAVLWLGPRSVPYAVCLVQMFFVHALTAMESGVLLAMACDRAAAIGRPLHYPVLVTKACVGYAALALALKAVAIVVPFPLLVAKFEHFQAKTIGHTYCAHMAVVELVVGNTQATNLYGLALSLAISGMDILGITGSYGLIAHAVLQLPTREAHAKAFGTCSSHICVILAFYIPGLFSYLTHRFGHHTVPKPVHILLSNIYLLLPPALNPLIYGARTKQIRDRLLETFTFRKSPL
Method in brief: as §1

OR56A1 (Homo sapiens) = target: T13, OR56A1 (Homo sapiens) (UniProt Q8NGH5)
T13 sequence (whole entry): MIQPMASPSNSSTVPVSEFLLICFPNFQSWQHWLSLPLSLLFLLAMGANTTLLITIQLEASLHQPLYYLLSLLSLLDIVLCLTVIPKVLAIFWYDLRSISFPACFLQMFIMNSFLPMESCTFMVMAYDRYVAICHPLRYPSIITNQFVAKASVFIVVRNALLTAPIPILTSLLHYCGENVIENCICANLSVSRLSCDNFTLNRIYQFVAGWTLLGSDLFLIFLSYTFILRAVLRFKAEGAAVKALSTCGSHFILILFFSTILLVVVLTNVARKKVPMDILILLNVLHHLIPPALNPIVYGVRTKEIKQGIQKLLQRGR
Method in brief: as §1

OR56A3 (Homo sapiens) = target: T14, OR56A3 (Homo sapiens) (UniProt Q8NH54)
T14 sequence (whole entry): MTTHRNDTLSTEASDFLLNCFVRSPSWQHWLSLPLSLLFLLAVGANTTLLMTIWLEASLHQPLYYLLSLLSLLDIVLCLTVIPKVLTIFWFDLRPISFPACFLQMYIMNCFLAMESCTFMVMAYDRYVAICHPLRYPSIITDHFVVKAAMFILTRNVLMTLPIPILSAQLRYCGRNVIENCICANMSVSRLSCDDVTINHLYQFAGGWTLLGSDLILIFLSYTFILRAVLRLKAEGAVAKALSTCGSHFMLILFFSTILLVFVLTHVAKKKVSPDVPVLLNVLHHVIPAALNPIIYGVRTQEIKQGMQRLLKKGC
Method in brief: as §1

OR56A4 (Homo sapiens) = target: T15, OR56A4 (Homo sapiens) (UniProt Q8NGH8)
T15 sequence (whole entry): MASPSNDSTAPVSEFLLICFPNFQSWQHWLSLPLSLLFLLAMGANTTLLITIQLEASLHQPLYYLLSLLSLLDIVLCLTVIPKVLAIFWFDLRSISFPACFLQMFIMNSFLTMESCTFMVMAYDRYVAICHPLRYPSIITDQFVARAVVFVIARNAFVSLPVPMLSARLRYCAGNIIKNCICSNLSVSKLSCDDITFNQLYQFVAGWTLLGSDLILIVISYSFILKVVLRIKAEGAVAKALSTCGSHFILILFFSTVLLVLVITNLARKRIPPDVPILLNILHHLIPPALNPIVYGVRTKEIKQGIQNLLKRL
Method in brief: as §1

OR56A5 (Homo sapiens) = target: T16, OR56A5 (Homo sapiens) (UniProt P0C7T3)
T16 sequence (whole entry): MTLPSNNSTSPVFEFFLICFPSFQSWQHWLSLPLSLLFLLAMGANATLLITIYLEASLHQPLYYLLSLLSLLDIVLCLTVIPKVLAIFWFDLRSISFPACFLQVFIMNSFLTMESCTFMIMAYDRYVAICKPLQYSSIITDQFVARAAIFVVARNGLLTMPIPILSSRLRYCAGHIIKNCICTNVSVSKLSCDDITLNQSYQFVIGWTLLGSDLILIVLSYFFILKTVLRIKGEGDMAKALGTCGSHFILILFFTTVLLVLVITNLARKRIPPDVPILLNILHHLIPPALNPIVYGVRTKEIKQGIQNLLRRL
Method in brief: as §1

OR56B1 (Homo sapiens) = target: T17, OR56B1 (Homo sapiens) (UniProt Q8NGI3)
T17 sequence (whole entry): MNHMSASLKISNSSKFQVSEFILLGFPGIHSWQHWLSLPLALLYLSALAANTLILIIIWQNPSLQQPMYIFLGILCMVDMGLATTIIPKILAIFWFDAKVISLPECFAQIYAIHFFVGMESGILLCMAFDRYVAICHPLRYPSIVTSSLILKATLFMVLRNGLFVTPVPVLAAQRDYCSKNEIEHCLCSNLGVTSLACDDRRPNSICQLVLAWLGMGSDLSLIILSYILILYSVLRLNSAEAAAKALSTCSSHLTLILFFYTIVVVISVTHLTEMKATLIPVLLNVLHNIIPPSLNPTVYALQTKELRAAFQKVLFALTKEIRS
Method in brief: as §1

Measured: odorant receptor agonist call

OR52J3 (Homo sapiens), sequence (Q8NH60 whole entry): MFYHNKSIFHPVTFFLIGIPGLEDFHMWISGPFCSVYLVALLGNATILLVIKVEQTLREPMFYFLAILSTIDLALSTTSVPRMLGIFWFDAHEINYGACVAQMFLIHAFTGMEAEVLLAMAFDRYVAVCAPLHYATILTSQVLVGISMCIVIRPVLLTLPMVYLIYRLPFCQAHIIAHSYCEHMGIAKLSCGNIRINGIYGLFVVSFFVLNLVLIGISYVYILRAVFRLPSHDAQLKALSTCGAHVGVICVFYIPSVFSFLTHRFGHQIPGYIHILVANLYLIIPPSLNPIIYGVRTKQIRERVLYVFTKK

CCC(S)C(C)CO (stereo unspecified)
inactive: all assays above

CCCCC(S)C(C)CO (stereo unspecified)
active: OR52L1 (Homo sapiens) | OR52N5 (Homo sapiens)
inactive: all other assays above
